Reference: ChEMBL document CHEMBL3853270, “Influence of Birch Bark Triterpenes on Keratinocytes and Fibroblasts from Diabetic and Nondiabetic Donors” (2016)
Active and inactive are the calls of the source. The rule behind the calls is not given here.

What was measured:
Assay type in all cases: functional
Keratinocyte [1] = test: Effect on antiinflammatory related gene expression in diabetic adult human primary keratinocytes assessed as NFKBIA mRNA levels at 1.96 uM after 6 hrs by qPCR analysis
Summary of the method: (§1)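 Primary keratinocytes from nondiabetic young and adult and diabetic adult donors; 400 000 cells per sample, 6 h exposure at 1.96 or 9.81 μM. RNA extracted and read on a high-throughput qPCR chip. Results are fold change versus 0.1% DMSO solvent control from 5−7 independent experiments over two donors per group, SD, one-way ANOVA with Bonferroni post-test.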

Fibroblast [2] = test: Effect on actin cytoskeleton in human non-diabetic primary fibroblasts assessed as formation of thin elongated cellular body at 10 nM after 2 hrs by rhodamine phalloidin-staining based fluorescence microscopic analysis
Summary of the method: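 Subconfluent cells on glass coverslips, collagen type I coated for fibroblasts; keratinocytes starved 2 days before stimulation. Exposure 2 h, then rhodamine-phalloidin staining (1:25 in PBS) and fluorescence microscopy. Controls were DMSO as solvent and PDGF (fibroblasts) or CNF1 (keratinocytes). Where used, p38-MAPK inhibitor LN 950 (100 nM) was added 30 min beforehand.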

[3] = Effect on wound healing activity in non-diabetic adult human primary keratinocytes assessed as upregulation of MIP1alpha protein levels at 1.96 uM after 24 hrs by bead-based suspension array analysis; conditions: Keratinocyte
Keratinocyte [4] = test: Effect on ECM related gene expression in diabetic adult human primary keratinocytes assessed as FBN1 mRNA levels at 9.81 uM after 6 hrs by qPCR analysis; summary of the method: as §1
[5] = Effect on wound healing activity in non-diabetic adult human primary keratinocytes assessed as upregulation of RANTES protein levels at 1.96 uM after 24 hrs by bead-based suspension array analysis; conditions: Keratinocyte
Fibroblast [6] = test: Effect on chemokines related gene expression in non-diabetic adult human primary fibroblasts assessed as CCL2 mRNA levels at 9.81 uM after 6 hrs by qPCR analysis
Fibroblast [7] = test: Effect on pro-inflammatory related gene expression in diabetic adult human primary fibroblasts assessed as IL1R1 mRNA levels at 1.96 uM after 6 hrs by qPCR analysis
Summary of the method: (§2)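 Primary human dermal fibroblasts (young or adult nondiabetic, adult diabetic donor) were treated for 6 h against a 0.1% DMSO solvent control. RNA from 320 000 cells per sample was measured by Fluidigm Biomark high-throughput qPCR. Values are fold change relative to solvent control, from four independent experiments, with SD. One-way ANOVA with Bonferroni post-test was applied.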

Keratinocyte [8] = test: Effect on pro-inflammatory related gene expression in non-diabetic adult human primary keratinocytes assessed as PTGS2 mRNA levels at 1.96 uM after 6 hrs by qPCR analysis
Keratinocyte [9] = test: Effect on cellular connection related gene expression in diabetic adult human primary keratinocytes assessed as GJB2 mRNA levels at 9.81 uM after 6 hrs by qPCR analysis
Fibroblast [10] = test: Effect on adhesion molecules related gene expression in non-diabetic adult human primary fibroblasts assessed as ICAM1 mRNA levels at 9.81 uM after 6 hrs by qPCR analysis
Summary of the method: (§3)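 Dermal fibroblasts from nondiabetic adult and diabetic adult donors, exposed for 6 h at 1.96 or 9.81 μM. ICAM-1 and VCAM-1 mRNA measured by standard qRT-PCR, n = 3. Fold change versus 0.1% DMSO control, SD, one-way ANOVA with Bonferroni post-test.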

Fibroblast [11] = test: Effect on pro-inflammatory related gene expression in non-diabetic young human primary fibroblasts assessed as IL1R1 mRNA levels at 1.96 uM after 6 hrs by qPCR analysis
Keratinocyte [12] = test: Effect on cellular connection related gene expression in non-diabetic young human primary keratinocytes assessed as GJB2 mRNA levels at 9.81 uM after 6 hrs by qPCR analysis
Fibroblast [13] = test: Effect on growth factors related gene expression in diabetic adult human primary fibroblasts assessed as FGF2 mRNA levels at 1.96 uM after 6 hrs by qPCR analysis; summary of the method: as §2
Keratinocyte [14] = test: Effect on growth factor related gene expression in non-diabetic adult human primary keratinocytes assessed as GDF15 mRNA levels at 1.96 uM after 6 hrs by qPCR analysis
Summary of the method: (§4)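 Primary human keratinocytes (nondiabetic young or adult, diabetic adult donors) were exposed to compound for 6 h, with 0.1% DMSO as solvent control. Total RNA came from 400 000 cells per sample and was assayed on a Fluidigm Biomark high-throughput qPCR chip. Results are fold change vs solvent control, from 2−4 independent experiments on two donors per group, with SD. Groups were compared by one-way ANOVA with Bonferroni post-test.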

Fibroblast [15] = test: Effect on pro-inflammatory related gene expression in non-diabetic young human primary fibroblasts assessed as IL6 mRNA levels at 1.96 uM after 6 hrs by qPCR analysis
[16] = Effect on wound healing activity in diabetic adult human primary keratinocytes assessed as upregulation of IL1RA protein levels at 1.96 uM after 24 hrs by bead-based suspension array analysis; conditions: Keratinocyte
Fibroblast [17] = test: Effect on adhesion molecules related gene expression in diabetic adult human primary fibroblasts assessed as ICAM1 mRNA levels at 1.96 uM after 6 hrs by qPCR analysis; summary of the method: as §3
Keratinocyte [18] = test: Effect on growth factor related gene expression in non-diabetic young human primary keratinocytes assessed as PDGFB mRNA levels at 1.96 uM after 6 hrs by qPCR analysis; summary of the method: as §4
Fibroblast [19] = test: Effect on adhesion molecules related gene expression in non-diabetic adult human primary fibroblasts assessed as ICAM1 mRNA levels at 1.96 uM after 6 hrs by qPCR analysis; summary of the method: as §3
Fibroblast [20] = test: Effect on growth factor related gene expression in diabetic adult human primary fibroblasts assessed as GDF15 mRNA levels at 9.81 uM after 6 hrs by qPCR analysis; summary of the method: as §2
[21] = Effect on wound healing activity in diabetic adult human primary fibroblasts assessed as upregulation of MIF protein levels at 1.96 uM after 24 hrs by bead-based suspension array analysis; conditions: Fibroblast
Fibroblast [22] = test: Effect on MMP1 mRNA expression levels in non-diabetic adult human primary fibroblasts at 9.81 uM after 6 hrs by qPCR analysis
Summary of the method: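 Primary dermal fibroblasts from one nondiabetic young, one nondiabetic adult and one diabetic adult donor; 320 000 cells per sample, 6 h at 1.96 or 9.81 μM. RNA measured on a high-throughput qPCR chip. Fold change versus 0.1% DMSO control, four independent experiments, SD, one-way ANOVA with Bonferroni post-test.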

Fibroblast [23] = test: Effect on antioxidant related gene expression in diabetic adult human primary fibroblasts assessed as NFE2L2 mRNA levels at 1.96 uM after 6 hrs by qPCR analysis
Fibroblast [24] = test: Effect on chemokines related gene expression in non-diabetic young human primary fibroblasts assessed as CCL2 mRNA levels at 9.81 uM after 6 hrs by qPCR analysis; summary of the method: as §2
Fibroblast [25] = test: Effect on chemokines related gene expression in non-diabetic adult human primary fibroblasts assessed as WDR26 mRNA levels at 1.96 uM after 6 hrs by qPCR analysis
Keratinocyte [26] = test: Effect on pro-inflammatory related gene expression in non-diabetic adult human primary keratinocytes assessed as PTGS2 mRNA levels at 9.81 uM after 6 hrs by qPCR analysis
Fibroblast [27] = test: Effect on pro-inflammatory related gene expression in non-diabetic adult human primary fibroblasts assessed as PTGS2 mRNA levels at 1.96 uM after 6 hrs by qPCR analysis

## C=C(C)[C@@H]1CC[C@]2(CO)CC[C@]3(C)[C@H](CC[C@@H]4[C@@]5(C)CC[C@H](O)C(C)(C)[C@@H]5CC[C@]43C)[C@@H]12 [BETULIN]
Keratinocyte [1]
  fold change (FC): 1.2
Fibroblast [2]
  Activity: Active
[3]
  Activity: Active
Keratinocyte [4]
  fold change (FC): 2.5
[5]
  Activity: Active
Fibroblast [6]
  fold change (FC): 197
Fibroblast [7]
  fold change (FC): 1.7
Keratinocyte [8]
  fold change (FC): 1
Keratinocyte [9]
  fold change (FC): 0.9
Fibroblast [10]
  fold change (FC): 152
Fibroblast [11]
  fold change (FC): 3.7
Keratinocyte [12]
  fold change (FC): 0.8
Fibroblast [13]
  fold change (FC): 2
Keratinocyte [14]
  fold change (FC): 1
Fibroblast [15]
  fold change (FC): 45
[16]
  Activity: Active
Fibroblast [17]
  fold change (FC): 6.3
Keratinocyte [18]
  fold change (FC): 1.2
Fibroblast [19]
  fold change (FC): 144
Fibroblast [20]
  fold change (FC): 1.8
[21]
  Activity: Active
Fibroblast [22]
  fold change (FC): 2.3
Fibroblast [23]
  fold change (FC): 1.8
Fibroblast [24]
  fold change (FC): 4.3
Fibroblast [25]
  fold change (FC): 0.9
Keratinocyte [26]
  fold change (FC): 1.3
Fibroblast [27]
  fold change (FC): 146
